Results taken from ChEMBL document CHEMBL1122226, “6-Aryl-4,5-dihydro-3(2H)-pyridazinones. A new class of compounds with platelet aggregation inhibiting and hypotensive activities” (J Med Chem, 1983).
Values after ≈ are worked out from the molar mass of the structure shown.

Organism: Homo sapiens
Test: In vitro inhibition of ADP-induced human platelet aggregation
Assay type: functional
Conditions: Homo sapiens; read-out: EC50
In short: (§1)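 Human venous blood citrated with 10% v/v sodium citrate (3.8%); platelet-rich plasma spun at 300g, 10 min, 4 °C, used within 2 h. Compound in Me2SO (1% final) preincubated 10 min at room temperature; aggregation triggered by collagen 0.02 mg/mL final or ADP 0.85 μg/mL final; maximum rate read in Born aggregometer. EC50 from log dose–effect regression with 95% confidence limits.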

SMILES | EC50 [µg/mL]
CC1CC(=O)NN=C1c1ccc(NC(=O)CCCCl)cc1 (configuration not stated) | 1.63 (≈ 5.3 µM)
CCCNCC(=O)Nc1ccc(C2=NNC(=O)CC2)cc1.Cl | ~46.4
CC(Cl)C(=O)Nc1ccc(C2=NNC(=O)CC2C)cc1 (configuration not stated) [AMIPIZONE] | 0.099 (≈ 0.337 µM)
CC1CC(=O)NN=C1c1ccc(NC(=O)C(C)(C)CCl)cc1 (configuration not stated) | 0.28 (≈ 0.87 µM)
CCCCC(=O)Nc1ccc(C2=NNC(=O)CC2)cc1 | 2.64 (≈ 9.66 µM)
CCC(Br)C(=O)Nc1ccc(C2=NNC(=O)CC2C)cc1 (configuration not stated) | 0.052 (≈ 0.148 µM)
Nc1cccc(C2=NNC(=O)CC2)c1 | > 46.4
O=C1CCC(c2ccc(NC(=O)CN3CCOCC3)cc2)=NN1 | ~46.4 (≈ 147 µM)
C=CCNCC(=O)Nc1ccc(C2=NNC(=O)CC2)cc1.Cl | ~21.5
O=CNc1ccc(C2=NNC(=O)CC2)cc1 | 3.74 (≈ 17.2 µM)
CC(Cl)C(=O)Nc1ccc(C2=NNC(=O)CC2)cc1 (configuration not stated) | 0.45 (≈ 1.61 µM)

Organism: Homo sapiens
Test: In vitro inhibition of collagen-induced human platelet aggregation.
Assay type: functional, organism-based
Conditions: Homo sapiens; read-out: EC50
In short: as §1

SMILES | EC50 [µg/mL]
CC1CC(=O)NN=C1c1ccc(NC(=O)CCCCl)cc1 (configuration not stated) | 1.66 (≈ 5.39 µM)
CCCNCC(=O)Nc1ccc(C2=NNC(=O)CC2)cc1.Cl | ~10
CCCCC(=O)Nc1ccc(C2=NNC(=O)CC2)cc1 | 3.34 (≈ 12.2 µM)
Nc1cccc(C2=NNC(=O)CC2)c1 | > 46.4
O=C1CCC(c2ccc(NC(=O)CN3CCOCC3)cc2)=NN1 | ~21.5 (≈ 68 µM)
C=CCNCC(=O)Nc1ccc(C2=NNC(=O)CC2)cc1.Cl | ~4.64
O=CNc1ccc(C2=NNC(=O)CC2)cc1 | 5.27 (≈ 24.3 µM)
CC(Cl)C(=O)Nc1ccc(C2=NNC(=O)CC2)cc1 (configuration not stated) | 0.28 (≈ 1 µM)

Organism: Homo sapiens
Test: Relative activity (compared to acetylsalicylic acid) for in vitro inhibition of collagen-induced human platelet aggregation
Assay type: functional
Conditions: not given

SMILES | Relative activity
CC1CC(=O)NN=C1c1ccc(NC(=O)CCCCl)cc1 (configuration not stated) | 298
CCCNCC(=O)Nc1ccc(C2=NNC(=O)CC2)cc1.Cl | ~49
CC(Cl)C(=O)Nc1ccc(C2=NNC(=O)CC2C)cc1 (configuration not stated) [AMIPIZONE] | 15936
CC1CC(=O)NN=C1c1ccc(NC(=O)C(C)(C)CCl)cc1 (configuration not stated) | 1051
CCCCC(=O)Nc1ccc(C2=NNC(=O)CC2)cc1 | 148
Nc1cccc(C2=NNC(=O)CC2)c1 | <11
O=C1CCC(c2ccc(NC(=O)CN3CCOCC3)cc2)=NN1 | ~23
C=CCNCC(=O)Nc1ccc(C2=NNC(=O)CC2)cc1.Cl | ~107
O=CNc1ccc(C2=NNC(=O)CC2)cc1 | 94
CC(Cl)C(=O)Nc1ccc(C2=NNC(=O)CC2)cc1 (configuration not stated) | 1764

System: Rattus norvegicus
Test: In vitro hypotensive activity in anesthetized rats after intraperitoneal administration.
Assay type: functional
Conditions: ip, in the assay text read “In vivo” for “In vitro”
In short: (§2)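 Male Sprague-Dawley rats, 230-280 g, urethane-anesthetized (ip); carotid arterial pressure recorded continuously by pressure transducer. Compounds given ip at 2 mL/kg. ED20, dose lowering mean carotid pressure by 20%, from log dose–effect regression; dihydralazine as reference.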

SMILES | ED20 [mg/kg]
CC1CC(=O)NN=C1c1ccc(NC(=O)CCCCl)cc1 (configuration not stated) | 0.32
CCCNCC(=O)Nc1ccc(C2=NNC(=O)CC2)cc1.Cl | > 1
CC(Cl)C(=O)Nc1ccc(C2=NNC(=O)CC2C)cc1 (configuration not stated) [AMIPIZONE] | 0.0081
CC1CC(=O)NN=C1c1ccc(NC(=O)C(C)(C)CCl)cc1 (configuration not stated) | 0.61
CCCCC(=O)Nc1ccc(C2=NNC(=O)CC2)cc1 | 1
CCC(Br)C(=O)Nc1ccc(C2=NNC(=O)CC2C)cc1 (configuration not stated) | 1.49
Nc1cccc(C2=NNC(=O)CC2)c1 | > 1
O=C1CCC(c2ccc(NC(=O)CN3CCOCC3)cc2)=NN1 | > 1
C=CCNCC(=O)Nc1ccc(C2=NNC(=O)CC2)cc1.Cl | > 1
O=CNc1ccc(C2=NNC(=O)CC2)cc1 | 0.32
CC(Cl)C(=O)Nc1ccc(C2=NNC(=O)CC2)cc1 (configuration not stated) | 0.53

System: Rattus norvegicus
Test: Ex vivo inhibition of collagen-induced rat platelet aggregation after peroral administration
Assay type: functional
Conditions: po
In short: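 Male Sprague-Dawley rats, 200-250 g, dosed orally, three rats per dose. Blood drawn by heart puncture under ether 1 h post-dose; platelet-rich plasma prepared by centrifugation; aggregation induced with collagen 0.02 mg/mL final, maximum rate read in Born aggregometer.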

SMILES | ED33 [mg/kg]
CC(Cl)C(=O)Nc1ccc(C2=NNC(=O)CC2C)cc1 (configuration not stated) [AMIPIZONE] | 0.63
CC1CC(=O)NN=C1c1ccc(NC(=O)C(C)(C)CCl)cc1 (configuration not stated) | 5
CCC(Br)C(=O)Nc1ccc(C2=NNC(=O)CC2C)cc1 (configuration not stated) | 2.58
CC(Cl)C(=O)Nc1ccc(C2=NNC(=O)CC2)cc1 (configuration not stated) | 22.6

System: not listed separately
Test: In vitro inhibition of collagen induced aggregation of human plateles and the ratio of ED33 to EC50 was reported
Assay type: functional
Conditions: not given
In short: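 Ratio of oral ED33 (male Sprague-Dawley rats, 3 per dose, blood taken 1 h post-dose, collagen-triggered aggregation) to in vitro EC50 (human citrated platelet-rich plasma, 10 min room-temperature preincubation in 1% Me2SO, collagen 0.02 mg/mL final, regression-derived).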

SMILES | Ratio
CC(Cl)C(=O)Nc1ccc(C2=NNC(=O)CC2C)cc1 (configuration not stated) [AMIPIZONE] | 20.3
CC1CC(=O)NN=C1c1ccc(NC(=O)C(C)(C)CCl)cc1 (configuration not stated) | 10.6
CCC(Br)C(=O)Nc1ccc(C2=NNC(=O)CC2C)cc1 (configuration not stated) | 9.6
CC(Cl)C(=O)Nc1ccc(C2=NNC(=O)CC2)cc1 (configuration not stated) | 82.7

System: Rattus norvegicus
Test: Activity relative to dihydralazine for in vitro hypotensive activity in anesthetized rats
Assay type: functional
Conditions: in the assay text read “in vivo” for “in vitro”
In short: as §2

SMILES | Relative activity
CCCNCC(=O)Nc1ccc(C2=NNC(=O)CC2)cc1.Cl | <0.34
CC(Cl)C(=O)Nc1ccc(C2=NNC(=O)CC2C)cc1 (configuration not stated) [AMIPIZONE] | 41.7
CC1CC(=O)NN=C1c1ccc(NC(=O)C(C)(C)CCl)cc1 (configuration not stated) | 0.55
CCCCC(=O)Nc1ccc(C2=NNC(=O)CC2)cc1 | 0.34
CCC(Br)C(=O)Nc1ccc(C2=NNC(=O)CC2C)cc1 (configuration not stated) | 0.23
Nc1cccc(C2=NNC(=O)CC2)c1 | <0.34
O=C1CCC(c2ccc(NC(=O)CN3CCOCC3)cc2)=NN1 | <0.34
C=CCNCC(=O)Nc1ccc(C2=NNC(=O)CC2)cc1.Cl | <0.34
O=CNc1ccc(C2=NNC(=O)CC2)cc1 | 1.06
CC(Cl)C(=O)Nc1ccc(C2=NNC(=O)CC2)cc1 (configuration not stated) | 0.64

Organism: Rattus norvegicus
Test: Relative activity in rats based on acetylsalicylic acid
Assay type: functional
Conditions: not given

SMILES | Relative activity
CC(Cl)C(=O)Nc1ccc(C2=NNC(=O)CC2C)cc1 (configuration not stated) [AMIPIZONE] | 370
CC1CC(=O)NN=C1c1ccc(NC(=O)C(C)(C)CCl)cc1 (configuration not stated) | 46.6
CCC(Br)C(=O)Nc1ccc(C2=NNC(=O)CC2C)cc1 (configuration not stated) | 90.3
CC(Cl)C(=O)Nc1ccc(C2=NNC(=O)CC2)cc1 (configuration not stated) | 10.3
